Source: ChEMBL document CHEMBL1157340, “Highly substituted terphenyls as inhibitors of parasite cGMP-dependent protein kinase activity” (J Nat Prod, 2006)

Legend:
Toxoplasma gondii = assay: Antiparasitic activity against Toxoplasma gondii in human foreskin fibroblast by beta-galactosidase assay; format: functional, organism-based
Outline: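 Human foreskin fibroblasts grown to confluence, then infected with T. gondii strain stably expressing bacterial β-galactosidase; parasite growth allowed 5 days with test samples present. Chlorophenol red-β-D-galactopyranoside added, further 2–4 h incubation, absorbance read at 570 nm as measure of parasite viability. IC50 reported.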

[1] = molecular target: cGMP-dependent protein kinase (Eimeria tenella); assay: Inhibition of Eimeria tenella cGMP-dependent protein kinase assessed as inhibition of transfer of phosphate group by radiometric assay

| Structure (SMILES) | IC50 (Toxoplasma gondii) [µM] | IC50 [1] [µM] |
| --- | --- | --- |
| COc1c(O)c(-c2ccccc2)cc(O)c1-c1cc(O)ccc1O | 9.5 | 5.8 |
| COc1c(O)c(-c2ccccc2)cc(O)c1-c1ccccc1O | 10.4 | 5.2 |
| CN1CCC(c2cc(-c3ccncc3)c(-c3ccc(F)cc3)[nH]2)CC1 | 0.21 | < 0.001 |
| COc1cc(-c2ccccc2)c(O)c(O)c1-c1ccccc1 [TERFEROL] | 26.8 | 3.9 |
